Results on two compounds are retold here after ChEMBL document CHEMBL1275590, “Novel arylimidamides for treatment of visceral leishmaniasis” (Antimicrob Agents Chemother, 2010).

A short description of data set [1]: Induction of mutagenicity in Salmonella serovar Typhimurium TA 98 assessed as number of revertant colonies at 50 ug by Ames assay. The data set is classed as toxicity, Salmonella enterica subsp. enterica serovar Typhimurium. The procedure, abridged:
(§1)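 Plate incorporation test, S. Typhimurium TA98 (and TA100), with or without Aroclor 1254-induced rat liver S9 (10% vol/vol). Compound dissolved in sterile water, serially diluted to 1–1,000 or 1–500 μg/plate. Positive controls: 2-nitrofluorene and sodium azide without S9, 2-aminoanthracene with S9; water and DMSO vehicle controls. Revertant colonies and background lawn scored; mutagen if mean revertants ≥2-fold solvent control. Single experiment.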

In data set [2] the test system is Leishmania donovani. The data set can be described thus: Antileishmanial activity against Leishmania donovani WR378 infected in golden Syrian hamster assessed as reduction in bone marrow parasitemia at 50 mg/kg/day, po administered for five days. In kind it is functional. Particulars: 120 h. The procedure, abridged:
(§2)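 11-day golden hamster VL model adapted from an 8-day method, using L. donovani WR378 metacyclic promastigotes. Dosing was oral, once daily for 5 days. Animals were euthanized on day 11 post-infection. Liver, spleen and femoral bone marrow (flushed with Schneider's medium) were harvested.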

Data set [3] in a line: Induction of mutagenicity in Salmonella serovar Typhimurium TA 98 assessed as number of revertant colonies at 10 ug by Ames assay. In kind it is toxicity, Salmonella enterica subsp. enterica serovar Typhimurium. Particulars: in vivo. In outline:
(§3)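 Ames plate incorporation with S. Typhimurium TA98 and TA100, with or without Aroclor 1254-induced rat liver S9 (10% vol/vol). Compound was dissolved in sterile water and serially diluted to 1–500 μg/plate. Positive controls were 2-nitrofluorene and sodium azide without S9, and 2-aminoanthracene with S9; sterile water and DMSO served as vehicles. Revertant colonies and background lawn were scored. A mutagen was defined as a mean revertant count at least 2-fold over solvent control. Single experiment.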
Background: The Ames test uses bacterial strains that need an amino acid and regain growth without it when mutated back.

The nature of data set [4]: Induction of mutagenicity in Salmonella serovar Typhimurium TA 98 assessed as number of revertant colonies at 10 ug by Ames assay in presence of Aroclor 1254-induced rat liver S9 metabolic activation system. The data set is classed as toxicity, subcellular, Salmonella enterica subsp. enterica serovar Typhimurium. In outline:
as §3

Data set [5] is described as follows: Half life in Swiss Webster mouse at 5 mg/kg, iv by HPLC-MS/MS analysis. The data set is classed as ADME, organism-based. Also on record: dose 5 mg/kg, route intravenous. The note with it: in vivo. The procedure, abridged:
(§4)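 Male Swiss Webster mice, n = 3 per time point. For i.v., the compound was dissolved in sterile water, diluted 1:1 with 2× saline, and given as a tail-vein bolus over ~10–20 s. For p.o., it was given by gavage in sterile water. Dose volume was 5 ml/kg. Terminal plasma was taken from 5 min to 72 h and measured by HPLC-MS/MS (calibration 2.5–10,000 nM). Parameters came from noncompartmental analysis.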

Data set [6] can be described thus: Induction of mutagenicity in Salmonella serovar Typhimurium TA 100 assessed as number of revertant colonies at 100 ug by Ames assay in presence of Aroclor 1254-induced rat liver S9 metabolic activation system. The data set is classed as toxicity, subcellular, Salmonella enterica subsp. enterica serovar Typhimurium. In outline: as §3
The test system of data set [7] is Mus musculus. The data set can be described thus: Toxicity in BALB/c mouse at 100 mg/kg/day, po administered for five days. Particulars: in vivo. Also on record: route oral. The data set is classed as organism-based. In outline:
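Five-day repeat-dose study in female BALB/c mice (n = 5 per dose level): oral dosing once daily for five consecutive days in sterile water prepared fresh daily under yellow light, 20 ml/kg. Vehicle controls received sterile water only. Clinical observations and body weights were recorded, with blood for hematology and serum chemistry taken on day 6 before necropsy. A veterinary pathologist examined formalin-fixed tissues.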

Data set [8] deals with Leishmania donovani. Description: Antileishmanial activity against Leishmania donovani WR378 infected in golden Syrian hamster assessed as reduction in bone marrow parasitemia at 30 mg/kg/day, po administered for five days. Particulars: 120 h. In kind it is functional. The procedure, abridged:
as §2

Data set [9] in a line: Induction of mutagenicity in Salmonella serovar Typhimurium TA 100 assessed as number of revertant colonies at 50 ug by Ames assay in presence of Aroclor 1254-induced rat liver S9 metabolic activation system. In kind it is toxicity, subcellular, Salmonella enterica subsp. enterica serovar Typhimurium. The procedure, abridged: as §3
For data set [10], the system named is Leishmania donovani. Description: Antileishmanial activity against Leishmania donovani WR378 infected in golden Syrian hamster assessed as reduction in spleen parasitemia at 100 mg/kg/day, po administered for five days. The data set is classed as functional. The note with it: 120 h. In outline: as §2
In data set [11] the test system is Mus musculus. Description: Hepatotoxicity in BALB/c mouse assessed as ALT level in serum at 30 mg/kg/day, iv administered for five days (Rvb= 34 U/L). Further details: route intravenous. Particulars: in vivo. In kind it is toxicity, organism-based.
Data set [12] relates to Leishmania donovani. The data set can be described thus: Antileishmanial activity against Leishmania donovani promastigotes in BALB/c mouse assessed as inhibition of liver parasitemia at 100 mg/kg/day, po administered for five days. In kind it is functional. Also on record: scale not given: the % may be the effect or the level left. The procedure, abridged: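 Murine VL model in L. donovani-infected mice. Compounds were dissolved in water and given i.p. or p.o. once daily for 5 days (4 days for one i.p. regimen). Liver parasitemia was compared with untreated controls by unpaired Student's t test, P ≤ 0.05.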

Data set [13] in a line: Induction of mutagenicity in Salmonella serovar Typhimurium TA 98 assessed as number of revertant colonies at 5 ug by Ames assay in presence of Aroclor 1254-induced rat liver S9 metabolic activation system. The data set is classed as toxicity, subcellular, Salmonella enterica subsp. enterica serovar Typhimurium. In outline:
as §1

The nature of data set [14]: Cmax in Swiss Webster mouse at 70 mg/kg, po by HPLC-MS/MS analysis. The data set is classed as ADME, organism-based. Also on record: dose 70 mg/kg, route oral. Particulars: in vivo. In outline: as §4
Data set [15] has as its system Mus musculus. Description: Renal toxicity in BALB/c mouse assessed as phosphorus level in serum at 30 mg/kg/day, iv administered for five days (Rvb= 6.1 mg/dl). In kind it is organism-based. The note with it: in vivo. Also on record: route intravenous. The procedure, abridged:
(§5)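 Female BALB/c mice (n = 5 per dose), dosed once daily for 5 consecutive days p.o. (20 ml/kg) or i.v. (10 ml/kg) with compound in sterile water, prepared fresh daily under yellow light. Vehicle controls n = 5 per route. Clinical observations, body weights, serum chemistry and hematology on day 6 before necropsy; histopathology of formalin-fixed tissues. Chemistry analysed by one-way ANOVA with Dunnett's posttest.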

Data set [16] in a line: Tmax in Swiss Webster mouse at 16.5 mg/kg, po by HPLC-MS/MS analysis. Further details: dose 16.5 mg/kg, route oral. The data set is classed as ADME, organism-based. The note with it: in vivo. In outline: (§6)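 Male Swiss Webster mice (n = 3 per time point), single dose by oral gavage (sterile water solution) or tail-vein bolus i.v. (water diluted 1:1 with 2× saline, over ~10–20 s); dose volume 5 ml/kg. Terminal blood sampled from 5 min to 72 h postdose; plasma quantified by HPLC-MS/MS (positive-ion SRM). Noncompartmental analysis gave Cmax, Tmax, AUC0-∞, CL, Vss; bioavailability from p.o. versus i.v. exposure.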

Data set [17] can be described thus: Tmax in Swiss Webster mouse at 1 mg/kg, iv by HPLC-MS/MS analysis. The data set is classed as ADME, organism-based. Further details: dose 1 mg/kg, route intravenous. The note with it: in vivo. The procedure, abridged: as §6
Data set [18] in a line: Oral bioavailability in Swiss Webster mouse at 16.5 mg/kg by HPLC-MS/MS analysis. In kind it is ADME, organism-based. The note with it: in vivo. In outline:
as §6

Data set [19] relates to Mus musculus. Description: Renal toxicity in BALB/c mouse assessed as blood urea nitrogen level in serum at 100 mg/kg/day, po administered for five days (Rvb= 29 mg/dl). In kind it is organism-based. Particulars: in vivo. Further details: route oral. The procedure, abridged:
as §5

The test system of data set [20] is Mus musculus. The data set can be described thus: Renal toxicity in BALB/c mouse assessed as blood urea nitrogen level in serum at 10 mg/kg/day, iv administered for five days (Rvb= 20 mg/dl). In kind it is organism-based. Further details: route intravenous. The note with it: in vivo. In outline: as §5
For data set [21], the system named is Mus musculus. The data set can be described thus: Toxicity in BALB/c mouse at 25 mg/kg/day, po administered for five days. In kind it is organism-based. Also on record: route oral. Particulars: in vivo.
A short description of data set [22]: Half life in Swiss Webster mouse at 1 mg/kg, iv by HPLC-MS/MS analysis. The data set is classed as ADME, organism-based. Also on record: dose 1 mg/kg, route intravenous. Particulars: in vivo. The procedure, abridged: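 Male Swiss Webster mice, n = 3 per time point. For i.v., the compound was dissolved in sterile water, diluted 1:1 with 2× saline, and given as a tail-vein bolus over ~10–20 s. For p.o., it was given by gavage in sterile water. Dose volume was 5 ml/kg. Parameters came from noncompartmental analysis.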

The test system of data set [23] is Mus musculus. The data set can be described thus: Toxicity in BALB/c mouse assessed as decrease in liver weight at 150 mg/kg/day, po administered for five days. The data set is classed as organism-based. Further details: route oral. The note with it: in vivo. The procedure, abridged:
as §5

A short description of data set [24]: Oral bioavailability in Swiss Webster mouse at 131 mg/kg by HPLC-MS/MS analysis. In kind it is ADME, organism-based. The note with it: in vivo. The procedure, abridged:
as §6

By inhibition in vivo is commonly meant how much of the control response was suppressed. In general, half-life refers to how long it takes for the measured level to halve. The term Cmax denotes the maximum level reached in the sampled fluid or tissue. `CC(C)Oc1cc(NC(=N)c2ccccn2)ccc1-c1ccc(-c2ccc(NC(=N)c3ccccn3)cc2OC(C)C)o1`: the Activity in data set [1] is listed as 28; in [3], 29; in data set [4], 38; in data set [6] it was 98; in the data set with Mus musculus [7], “Non-toxic”; in [9], 135. Moreover, the Activity in the data set with Mus musculus [11] was 35 U/L; in the data set on Leishmania donovani [12] it was 71%; in [13] it was 48; in the data set on Mus musculus [15] it was 7.6 mg/dL. In the data set on Leishmania donovani [2], the inhibition in vivo at 50 mg/kg/day is 70%. The compound also had a half-life in data set [5] of 24 h. For the same compound, the inhibition in vivo at 30 mg/kg/day in the data set with Leishmania donovani [8] came to 24%. For the same compound, in the data set on Leishmania donovani [10], the inhibition in vivo at 100 mg/kg/day amounted to 79%. The peak level in [14] (Cmax) was 1760 nM.
One may read the Tmax as the time from dosing to the highest level. In general, bioavailability refers to the share of a dose that reaches the circulation, judged against a reference dose that is usually intravenous. Turning to `CCOc1cc(NC(=N)c2ccccn2)ccc1-c1ccc(-c2ccc(NC(=N)c3ccccn3)cc2OCC)o1`, the Tmax in data set [16] turned out to be 2 h; in [17], 5 min. For the same compound, the bioavailability in [18] is 3.3%; in data set [24], 25%. Besides, the Activity with Mus musculus [19] is 52 mg/dL; with Mus musculus [20], 24 mg/dL; with Mus musculus [21], “Non-toxic”; in the data set on Mus musculus [23], “Toxic”. In addition, the half-life in data set [22] is 17 h.
